A selection: hits, their analogues and other compounds. The true share with any hit is near 3.7%.
Beta2AR agonist: agonists of human beta-2 adrenergic receptor inducing internalization. P07550. Am2.2-beta2AR cells, FAP receptor internalization, flow cytometry. response, % (concentration not given with the values). 340,000 tested, 0.43% active;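 active means response above a set limit, near 3 SD of response in nonfluorescent compounds, cut at about 42% in these data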
MDM2 E3 inh: Mdm2 E3 ligase (human) inhibition; Q00987; cell-based MDM2 ubiquitination luciferase reporter, 2 h; 0 = plate control, 100 = twice control, blank-subtracted; signal enhancement, % at 5 µM; 210,000 tested, 0.11% active;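 active means signal enhancement of 30% or more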;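 further: luminescence tracks abundance of the self-degrading MDM2-luciferase fusion protein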
Target sequence (Q00987 whole entry, looked up, the tested form may be a part): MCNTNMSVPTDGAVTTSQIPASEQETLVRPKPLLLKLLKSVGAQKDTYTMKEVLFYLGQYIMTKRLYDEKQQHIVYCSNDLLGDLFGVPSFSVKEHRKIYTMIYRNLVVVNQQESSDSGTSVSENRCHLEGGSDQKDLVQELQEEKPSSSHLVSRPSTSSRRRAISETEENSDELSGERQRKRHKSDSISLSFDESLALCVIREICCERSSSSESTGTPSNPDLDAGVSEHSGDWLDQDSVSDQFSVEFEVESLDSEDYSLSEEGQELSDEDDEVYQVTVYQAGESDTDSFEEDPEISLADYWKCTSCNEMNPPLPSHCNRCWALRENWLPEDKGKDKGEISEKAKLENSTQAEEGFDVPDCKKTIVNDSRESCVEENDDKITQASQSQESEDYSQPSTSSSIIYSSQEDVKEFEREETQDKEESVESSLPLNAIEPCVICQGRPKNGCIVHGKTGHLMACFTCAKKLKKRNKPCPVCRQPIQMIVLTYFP
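test system = mammalian cells stably expressing self-ubiquitinating, self-degrading MDM2 E3–luciferase fusion | quantity = 2000 cells/well | incubation = cell settling 4 h, compound treatment 2 h, both 37 °C | signal = luminescence with SteadyLite reagent, 15 min at room temperature | evaluation = % enhancement relative to plate controls after blank subtraction | benchmarks = plate controls and plate blanks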
XBP1 UPR activ: adaptive UPR (XBP1) activation. CHO-XBP1 luciferase reporter, IRE1-XBP1 UPR activation, luminescence; percent of tunicamycin response, DMSO as zero. activation, % at 20 µM. 330,000 tested, 0.33% active. AID 463104;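 active means versus positive control, 20 µM dose yields 30% or more activation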;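 further: 100% = tunicamycin at 10 µg/mL and 0% = DMSO only wells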
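Material – CHO cell line with stable XBP1 luciferase reporter · Buffer or medium – F12 plus 10% FBS · Compound – single point, 20 µM final compound, 1% DMSO · Schedule – 16-18 h cell attachment at 37 °C, then 6 h compound exposure · Signal – Steady-Glo luminescence read · Benchmarks – high control tunicamycin 10 µg/mL final, low control DMSO vehicle only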
Mdm2-MdmX inh: human Mdm2/MdmX binding inhibition. O15151+Q00987. SaOS-2 split-luciferase Mdm2/MdmX complementation, luminescence. inhibition, % at 8 µM. 330,000 tested, 3% active. AID 485346;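 active means inhibition of at least 50% at 8 µM in the primary screen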
Dynein cargo inh: blocks dynein driven cargo transport along microtubules. z-score, hits read low. 220,000 tested, 0.47% active. AID 1381. 3617.4 mouse cells, GR-EGFP nuclear translocation imaging; test concentration mostly 20 µM; stimulated with dexamethasone, 1 µM; active compounds read low;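 active means plate z-score of nuclear minus cytoplasmic receptor signal below a set negative limit, without overly bright fluorescence or cell loss, cut at about -3.5 in these data, passing the limit was not always enough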;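 further: z-score of nuclear minus cytoplasmic ring GR-EGFP intensity difference per well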
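Schedule: 48 h induction, then 1 h compound, then 30 min agonist, 37 °C. Buffer or medium: tetracycline-free induction medium containing charcoal-stripped FBS. Reagent: 1.0 µM final dexamethasone stimulus. Evaluation: nuclear versus cytoplasmic GR-EGFP signal, averaged per well. Signal: high-content fluorescence imaging after fixation.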
UPR CHOP act: apoptotic UPR (CHOP) activation; CHO-CHOP luciferase reporter, luminescence; percent of tunicamycin response over DMSO baseline; activation, % at 10 µM; 330,000 tested, 0.34% active; AID 449763;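 active means at 10 µM dose, activation of 40% or more, normalized to positive control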;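 further: 100% = tunicamycin at 10 µg/mL and 0% = DMSO alone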
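Material: CHO-CHOP cells, stable luciferase reporter of PERK-eIF2a-CHOP signalling; quantity: 500 reporter cells seeded per well; buffer or medium: F12 medium containing 10% fetal bovine serum; compound: one dose, 10 µM in 0.5% DMSO; incubation: 6 h compound treatment, 37 °C; measured by: Steady-Glo luciferase luminescence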
Mdm2 MdmX conf: confirmation of human Mdm2/MdmX interaction inhibitors | shares compounds with Mdm2-MdmX inh | Mdm2-MdmX binding, luminescent assay | inhibition, % at 8 µM | 10,000 tested, 55% active; in the data active means inhibition above about 40%
Full FLuc ctr: inhibits full-length luciferase, flagging false Mdm2/MdmX hits | shares compounds with Mdm2-MdmX inh | 6,200 tested, 77% active | inhibition, % at 8 µM | SaOS-2 full-length luciferase counterscreen, luminescence | AID 504607;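 active means mean inhibition at 8 µM reaching about 37%, which flags the compound as non-specific, limit read from the data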;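 further: p53-null SaOS-2 cells with luciferase driven by a doxycycline-inducible promoter; compound on cells about two nights before reading with doxycycline added after day one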
Active calls of the source: *; · = no result shown.

SMILES	Beta2AR agonist	MDM2 E3 inh	XBP1 UPR activ	Mdm2-MdmX inh	Dynein cargo inh	UPR CHOP act	Mdm2 MdmX conf	Full FLuc ctr
CCCCCCc1cc2cc(S(=O)(=O)c3ccc(C)cc3)c(=O)oc2cc1O	1	·	-4	32	0.0028	3	·	·
COC(=O)N1C(=O)[C@](c2ccccc2)(C(C)C)N1C(=O)OC	0	·	-3	35	·	0	·	·
O=C(c1ccco1)N1CCN(C(=O)C2CC(=O)N(c3ccccc3)C2)CC1 (stereo unspecified)	-9	·	-2	16	·	-1	·	·
COc1ccccc1/C=N/Nc1cc(C)nc(N2CCOCC2)n1	2	·	-2	-7	2.2	3	·	·
O=C(CCl)Nc1cn(-c2ccccc2)nc1-c1ccc(F)cc1	4	-4	-5	86*	0.26	15	44*	33
O=C(CCNC(=O)c1ccc(Br)cc1)NC1CCCc2ccccc21 (stereo unspecified)	1	·	-2	88*	·	-1	89*	46*
CCc1nn(CC(=O)NCCCc2ccccc2)c(=O)c2cc3cc(F)ccc3n12	-12	·	-4	56*	·	-2	-1	·
Cc1ccc(-c2nc3c(c(=O)[nH]c(=O)n3Cc3ccccc3)n2C)s1	·	-9	-1	62*	-0.013	2	6	·
Cc1ccc(C(C)C)c(Oc2cnccn2)c1	-22	·	-4	5	·	0	·	·
COc1ccc(-c2sc3ccc(OC)cc3c2C#Cc2cncn2C)cc1	21	·	3	54*	·	6	19	·
CNc1ccccc1C(=O)OC(C)C(=O)Nc1ccc(Cl)cn1 (stereo unspecified)	-8	·	-8	91*	·	-1	83*	113*
Cc1ccc(C(=O)NN(C)c2nc3ccccc3nc2C(F)(F)F)cc1	-1	-10	0	70*	-0.015	0	54*	61*
COc1ccccc1N(Cc1ccccc1)S(=O)(=O)c1cccc(C(=O)Nc2ccccn2)c1	4	·	-1	67*	·	-1	60*	91*
CC1CC2C3CCC4=CC(=O)C=CC4(C)[C@@]3(Cl)C(O)CC2(C)C1(O)C(=O)CO (stereo partly specified)	-5	·	-3	-11	·	2	·	·
CNC[C@@H](C)NC[C@@H](Cc1ccccc1)NCCc1ccccc1	10	·	-1	69*	·	2	36	·
Cc1c(C(=O)OC2CCCC2)[nH]c2c1C(=O)CC(c1ccco1)C2 (stereo unspecified)	15	-7	11	68*	-0.72	-2	48*	78*
COC(=O)C1=C(C)N(Cc2ccccc2)C(=NCCCCO)N[C@H]1c1cccc(C(F)(F)F)c1	15	·	1	52*	·	-1	34	·
CCN(CC)C(=S)SCC(=O)Nc1ncc2c(n1)CC(C)(C)CC2=O	-11	3	-1	10	-0.68	2	·	·
OCc1ccc(O)c2ncccc12	7	-19	-2	86*	-0.8	1	82*	43*
COc1cc(/C=C(\C#N)c2nc3ccccc3[nH]2)ccc1OC(=O)c1ccco1	-5	5	17	-24	1.1	7	·	·
CC(C)=CCc1c2c(c(O)c3c(=O)c4c(oc13)-c1cc(O)c(O)cc1OC4C=C(C)C)C=CC(C)(C)O2 (stereo unspecified)	·	·	-3	83*	·	1	42*	34
O=C(COc1ccc(S(=O)(=O)N2CCCC2)cc1)Nc1ccc(F)cc1	-3	·	-1	1	·	1	·	·
Cc1ccc2[nH]c(O)c(N=Nc3nc4ccccc4s3)c2c1	13	·	-2	68*	-0.64	1	55*	47*
C=CC[C@H](CC(=O)N(CCO)Cc1ccccc1)C(=O)NC[C@@H](OC(=O)[C@@H](CC=C)Cc1ccc(F)cc1)c1ccccc1	15	·	6	23	·	6	·	·

Screening data: PubChem, several laboratories
